How the values were obtained:
Format in all cases: functional
UO-31 = assay: Growth inhibition of human UO31 cells at 10 uM after 48 hrs by coulter counter analysis; conditions: UO-31, 48 h, read-out: GI
How it was run: (§1)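 Single-dose screen in the NCI 60 cell line panel. Cells grown in RPMI 1640 with 10% FBS. Compounds dissolved in DMSO and diluted in phosphate buffered saline, final DMSO under 1%. Duplicate wells seeded from culture at 6 × 10⁴ cells/ml. Incubated 48 h at 37 °C, humidified, 5% CO2. Cells diluted tenfold in saline and Coulter-counted. Percent growth inhibition computed against PBS/DMSO controls.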

BT-549 = assay: Growth inhibition of human BT549 cells at 10 uM after 48 hrs by coulter counter analysis; conditions: BT-549, 48 h, read-out: GI
How it was run: (§2)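 Single-dose NCI 60-line panel screen of test compounds. Cells grown in RPMI 1640 with 10% FBS. Compounds dissolved in DMSO, then diluted in phosphate buffer saline (final DMSO below 1%). Wells run in duplicate at 6 × 10⁴ cells/ml. Controls held PBS and DMSO at matching dilutions. Incubation 48 h at 37 °C under humidified 5% CO2. Cells diluted tenfold in saline and counted by Coulter counter. Percent growth inhibition taken from mean-graph of treated-cell growth.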

RPMI-8226 = assay: Growth inhibition of human RPMI8226 cells at 10 uM after 48 hrs by coulter counter analysis; conditions: RPMI-8226, 48 h, read-out: GI; how it was run: as §2
CAKI-1 = assay: Growth inhibition of human Caki1 cells at 10 uM after 48 hrs by coulter counter analysis; conditions: CAKI-1, 48 h, read-out: GI; how it was run: as §2
U-251 = assay: Growth inhibition of human U251 cells at 10 uM after 48 hrs by coulter counter analysis; conditions: U-251, 48 h, read-out: GI; how it was run: as §1
OVCAR-8 = assay: Growth inhibition of human OVCAR8 cells at 10 uM after 48 hrs by coulter counter analysis; conditions: OVCAR-8, 48 h, read-out: GI; how it was run: as §2
ACHN = assay: Growth inhibition of human ACHN cells at 10 uM after 48 hrs by coulter counter analysis; conditions: read-out: GI; how it was run: as §2
[1] = Growth inhibition of human NCI-ADR-RES cells at 10 uM after 48 hrs by coulter counter analysis; conditions: read-out: GI; how it was run: as §2
HOP-92 = assay: Growth inhibition of human HOP92 cells at 10 uM after 48 hrs by coulter counter analysis; conditions: HOP-92, 48 h, read-out: GI; how it was run: as §2
SR = assay: Growth inhibition of human SR cells at 10 uM after 48 hrs by coulter counter analysis; conditions: read-out: GI; how it was run: as §1
A549 = assay: Growth inhibition of human A549/ATCC cells at 10 uM after 48 hrs by coulter counter analysis; conditions: A549, 48 h, read-out: GI; how it was run: as §2
NCI-H23 = assay: Growth inhibition of human NCI-H23 cells at 10 uM after 48 hrs by coulter counter analysis; conditions: NCI-H23, 48 h, read-out: GI; how it was run: as §2
SNB-75 = assay: Growth inhibition of human SNB75 cells at 10 uM after 48 hrs by coulter counter analysis; conditions: SNB-75, 48 h, read-out: GI; how it was run: as §1
CCRF-CEM = assay: Growth inhibition of human CCRF-CEM cells at 10 uM after 48 hrs by coulter counter analysis; conditions: read-out: GI; how it was run: as §2
K562 = assay: Growth inhibition of human K562 cells at 10 uM after 48 hrs by coulter counter analysis; conditions: K562, 48 h, read-out: GI; how it was run: as §2
HOP-62 = assay: Growth inhibition of human HOP62 cells at 10 uM after 48 hrs by coulter counter analysis; conditions: HOP-62, 48 h, read-out: GI; how it was run: as §2
786-0 = assay: Growth inhibition of human 786-0 cells at 10 uM after 48 hrs by coulter counter analysis; conditions: 786-0, 48 h, read-out: GI; how it was run: as §2
OVCAR-5 = assay: Growth inhibition of human OVCAR5 cells at 10 uM after 48 hrs by coulter counter analysis; conditions: OVCAR-5, 48 h, read-out: GI; how it was run: as §2
NCI-H460 = assay: Growth inhibition of human NCI-H460 cells at 10 uM after 48 hrs by coulter counter analysis; conditions: NCI-H460, 48 h, read-out: GI; how it was run: as §2
OVCAR-3 = assay: Growth inhibition of human OVCAR3 cells at 10 uM after 48 hrs by coulter counter analysis; conditions: OVCAR-3, 48 h, read-out: GI; how it was run: as §2
SN12C = assay: Growth inhibition of human SN12C cells at 10 uM after 48 hrs by coulter counter analysis; conditions: read-out: GI; how it was run: as §2
SF-295 = assay: Growth inhibition of human SF295 cells at 10 uM after 48 hrs by coulter counter analysis; conditions: SF-295, 48 h, read-out: GI; how it was run: as §2
KM12 = assay: Growth inhibition of human KM12 cells at 10 uM after 48 hrs by coulter counter analysis; conditions: KM12, 48 h, read-out: GI; how it was run: as §2
SK-MEL-5 = assay: Growth inhibition of human SK-MEL-5 cells at 10 uM after 48 hrs by coulter counter analysis; conditions: SK-MEL-5, 48 h, read-out: GI; how it was run: as §2
NCI-H226 = assay: Growth inhibition of human NCI-H226 cells at 10 uM after 48 hrs by coulter counter analysis; conditions: NCI-H226, 48 h, read-out: GI; how it was run: as §2
SK-MEL-28 = assay: Growth inhibition of human SK-MEL-28 cells at 10 uM after 48 hrs by coulter counter analysis; conditions: SK-MEL-28, 48 h, read-out: GI; how it was run: as §2
MDA-MB-231 = assay: Growth inhibition of human MDA-MB-231 cells at 10 uM after 48 hrs by coulter counter analysis; conditions: MDA-MB-231, 48 h, read-out: GI; how it was run: as §2
SW-620 = assay: Growth inhibition of human SW620 cells at 10 uM after 48 hrs by coulter counter analysis; conditions: SW-620, 48 h, read-out: GI; how it was run: as §1
HCT-116 = assay: Growth inhibition of human HCT116 cells at 10 uM after 48 hrs by coulter counter analysis; conditions: HCT-116, 48 h, read-out: GI; how it was run: as §2
DU-145 = assay: Growth inhibition of human DU145 cells at 10 uM after 48 hrs by coulter counter analysis; conditions: DU-145, 48 h, read-out: GI; how it was run: as §2
MDA-MB-468 = assay: Growth inhibition of human MDA-MB-468 cells at 10 uM after 48 hrs by coulter counter analysis; conditions: MDA-MB-468, 48 h, read-out: GI; how it was run: as §2
T47D = assay: Growth inhibition of human T47D cells at 10 uM after 48 hrs by coulter counter analysis; conditions: read-out: GI; how it was run: as §1
EKVX = assay: Growth inhibition of human EKVX cells at 10 uM after 48 hrs by coulter counter analysis; conditions: read-out: GI; how it was run: as §2
NCI-H322M = assay: Growth inhibition of human NCI-H322M cells at 10 uM after 48 hrs by coulter counter analysis; conditions: read-out: GI; how it was run: as §2
HT-29 = assay: Growth inhibition of human HT-29 cells at 10 uM after 48 hrs by coulter counter analysis; conditions: HT-29, 48 h, read-out: GI; how it was run: as §2
PC-3 = assay: Growth inhibition of human PC3 cells at 10 uM after 48 hrs by coulter counter analysis; conditions: PC-3, 48 h, read-out: GI; how it was run: as §2

Compound `Cc1csc(NC(=O)C(C)N2CCN(C)CC2)n1` (configuration not stated) has an inhibition of growth at 10 µM (UO-31) of under 10%, an inhibition of growth at 10 µM (BT-549) of 13.3% and an inhibition of growth at 10 µM (RPMI-8226) of under 10%. For the same compound, the inhibition of growth at 10 µM (CAKI-1) was under 10%, the inhibition of growth at 10 µM (U-251) was 23.5% and the inhibition of growth at 10 µM (OVCAR-8) was under 10%. For the same compound, the inhibition of growth at 10 µM (ACHN) was under 10%, the inhibition of growth at 10 µM [1] was under 10% and the inhibition of growth at 10 µM (HOP-92) was under 10%. The inhibition of growth at 10 µM (SR) was under 10%, the inhibition of growth at 10 µM (A549) was under 10% and the inhibition of growth at 10 µM (NCI-H23) was 19.8%. It also gave an inhibition of growth at 10 µM (SNB-75) of under 10%, an inhibition of growth at 10 µM (CCRF-CEM) of 41.1% and an inhibition of growth at 10 µM (K562) of under 10%. It also gave an inhibition of growth at 10 µM (HOP-62) of 10.9%, an inhibition of growth at 10 µM (786-0) of under 10% and an inhibition of growth at 10 µM (OVCAR-5) of under 10%. For the same compound, the inhibition of growth at 10 µM (NCI-H460) was under 10%, the inhibition of growth at 10 µM (OVCAR-3) was under 10% and the inhibition of growth at 10 µM (SN12C) was 11.5%. The inhibition of growth at 10 µM (SF-295) was under 10%, the inhibition of growth at 10 µM (KM12) was under 10% and the inhibition of growth at 10 µM (SK-MEL-5) was 11.3%. For the same compound, the inhibition of growth at 10 µM (NCI-H226) was under 10%, the inhibition of growth at 10 µM (SK-MEL-28) was under 10% and the inhibition of growth at 10 µM (MDA-MB-231) was 13.3%. The inhibition of growth at 10 µM (SW-620) was under 10%, the inhibition of growth at 10 µM (HCT-116) was 30.1% and the inhibition of growth at 10 µM (DU-145) was under 10%. It also gave an inhibition of growth at 10 µM (MDA-MB-468) of 11.1%, an inhibition of growth at 10 µM (T47D) of under 10% and an inhibition of growth at 10 µM (EKVX) of under 10%. It also gave an inhibition of growth at 10 µM (NCI-H322M) of under 10%, an inhibition of growth at 10 µM (HT-29) of under 10% and an inhibition of growth at 10 µM (PC-3) of under 10%.

`CC(C(=O)Nc1nccs1)N1CCN(c2ccccc2)CC1` (configuration not stated) gave an inhibition of growth at 10 µM (UO-31) of under 10%, an inhibition of growth at 10 µM (BT-549) of under 10% and an inhibition of growth at 10 µM (RPMI-8226) of under 10%. It also gave an inhibition of growth at 10 µM (CAKI-1) of under 10%, an inhibition of growth at 10 µM (U-251) of under 10% and an inhibition of growth at 10 µM (OVCAR-8) of under 10%. For the same compound, the inhibition of growth at 10 µM (ACHN) was under 10%, the inhibition of growth at 10 µM [1] was under 10% and the inhibition of growth at 10 µM (HOP-92) was under 10%. For the same compound, the inhibition of growth at 10 µM (SR) was under 10%, the inhibition of growth at 10 µM (A549) was under 10% and the inhibition of growth at 10 µM (NCI-H23) was under 10%. For the same compound, the inhibition of growth at 10 µM (SNB-75) was under 10%, the inhibition of growth at 10 µM (CCRF-CEM) was under 10% and the inhibition of growth at 10 µM (K562) was under 10%. The inhibition of growth at 10 µM (HOP-62) was under 10%, the inhibition of growth at 10 µM (786-0) was under 10% and the inhibition of growth at 10 µM (OVCAR-5) was under 10%. The inhibition of growth at 10 µM (NCI-H460) was under 10%, the inhibition of growth at 10 µM (OVCAR-3) was under 10% and the inhibition of growth at 10 µM (SN12C) was under 10%. It also gave an inhibition of growth at 10 µM (SF-295) of under 10%, an inhibition of growth at 10 µM (KM12) of under 10% and an inhibition of growth at 10 µM (SK-MEL-5) of under 10%. The inhibition of growth at 10 µM (NCI-H226) was under 10%, the inhibition of growth at 10 µM (SK-MEL-28) was under 10% and the inhibition of growth at 10 µM (MDA-MB-231) was under 10%. For the same compound, the inhibition of growth at 10 µM (SW-620) was under 10%, the inhibition of growth at 10 µM (HCT-116) was under 10% and the inhibition of growth at 10 µM (DU-145) was under 10%. For the same compound, the inhibition of growth at 10 µM (MDA-MB-468) was under 10%, the inhibition of growth at 10 µM (T47D) was under 10% and the inhibition of growth at 10 µM (EKVX) was under 10%. The inhibition of growth at 10 µM (NCI-H322M) was under 10%, the inhibition of growth at 10 µM (HT-29) was under 10% and the inhibition of growth at 10 µM (PC-3) was under 10%.
